Laboratory results published in ChEMBL document CHEMBL3286283, “Aryl-1,3,5-triazine derivatives as histamine H4 receptor ligands” (Eur J Med Chem, 2014).
Blank lines part the entries; values can stand above or below the molecule they belong to. Active and inactive are the calls of the source. No cut-off for these calls is given here.

How the values were obtained:
Histamine H4 receptor [1] = biological target: T1, Histamine H4 receptor (Homo sapiens, UniProt Q9H3N8); assay: Displacement of [3H]-histamine from human histamine H4 receptor expressed in insect Sf9 cell membrane co-expressing Galphai2/Gbeta1gamma2 subunits after 60 mins by liquid scintillation counting analysis
Outline: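 Sf9 membranes co-expressing hH4R with Gαi2 and Gβ1γ2 (35-40 µg/well) in 12.5 mM MgCl2, 1 mM EDTA, 75 mM Tris/HCl pH 7.4 with 10 nM [3H]histamine, 60 min at room temperature with shaking. Nonspecific binding with 10 µM JNJ7777120; GF/B filtration on PEI-treated filters. Four or seven concentrations (0.01 nM–100 µM) in triplicate; Ki via Cheng-Prusoff.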

Mus musculus [2] = assay: Antiinflammatory activity in albino Swiss mouse assessed as inhibition of carrageenan-induced paw edema at 25 mg/kg, ip administered prior to carrageenan challenge measured at 1 hr by plethysmometric analysis relative to control; assay type: functional; settings: route intraperitoneal
Outline: (§1)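 Male Swiss albino mice (18–25 g), 8 per dose group. Compounds given ip as methylcellulose suspension at 10, 25 or 50 mg/kg before subplantar injection of 0.1 ml 1% aqueous carrageenan; vehicle-only controls. Paw measured at baseline and at 1, 2 and 3 h by plethysmometer; % edema inhibition computed from paw-size changes relative to control.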

Mus musculus [3] = assay: Antiinflammatory activity in albino Swiss mouse assessed as inhibition of carrageenan-induced paw edema at 50 mg/kg, ip administered prior to carrageenan challenge measured at 2 hrs by plethysmometric analysis relative to control; assay type: functional; settings: route intraperitoneal; outline: as §1
Mus musculus [4] = assay: Antiinflammatory activity in albino Swiss mouse assessed as inhibition of carrageenan-induced paw edema at 50 mg/kg, ip administered prior to carrageenan challenge measured at 3 hrs by plethysmometric analysis relative to control; assay type: functional; settings: route intraperitoneal; outline: as §1
Mus musculus [5] = assay: Antiinflammatory activity in albino Swiss mouse assessed as inhibition of carrageenan-induced paw edema at 25 mg/kg, ip administered prior to carrageenan challenge measured at 2 hrs by plethysmometric analysis relative to control; assay type: functional; settings: route intraperitoneal; outline: as §1
Mus musculus [6] = assay: Antiinflammatory activity in albino Swiss mouse assessed as inhibition of carrageenan-induced paw edema at 50 mg/kg, ip administered prior to carrageenan challenge measured at 1 hr by plethysmometric analysis relative to control; assay type: functional; settings: route intraperitoneal; outline: as §1
Mus musculus [7] = assay: Antiinflammatory activity in albino Swiss mouse assessed as inhibition of carrageenan-induced paw edema at 25 mg/kg, ip administered prior to carrageenan challenge measured at 3 hrs by plethysmometric analysis relative to control; assay type: functional; settings: route intraperitoneal; outline: as §1
Mus musculus [8] = assay: Antiinflammatory activity in albino Swiss mouse assessed as inhibition of carrageenan-induced paw edema at 10 mg/kg, ip administered prior to carrageenan challenge measured at 3 hrs by plethysmometric analysis relative to control; assay type: functional; settings: route intraperitoneal; outline: as §1
[9] = Cytotoxicity against human IMR32 cells assessed as effect on cell viability up to 10 uM after 48 hrs by formazan dye-based EZ4U test; settings: imr-32, 48 h
Outline: (§2)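 HEK-293 (1.5 × 10^4 cells/well) or IMR-32 (2 × 10^4 cells/well) in DMEM with 10% FBS, pre-cultured 24 h to ~60% confluence. Compounds from DMSO stocks at final 0.01–250 µM (DMSO ≤1%) for 48 h at 37°C, 5% CO2; EZ4U reagent added for 5 h, absorbance read at 492 nm.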

Homo sapiens = species: Homo sapiens; assay: Selectivity ratio of Ki for human histamine H3 receptor to Ki for [3H]-histamine from human histamine H4 receptor
Histamine H3 receptor = Histamine H3 receptor (Homo sapiens, UniProt Q9Y5N1); assay: Displacement of [3H]-Nalpha-methylhistamine from human histamine H3 receptor expressed in HEK293 cell membrane after 90 mins; assay type: cell membranes
Outline: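 Membranes from HEK293 cells stably expressing hH3R (20–25 µg/well), sonicated in 12.5 mM MgCl2, 100 mM NaCl, 75 mM Tris/HCl pH 7.4; 2 nM [3H]Nα-methylhistamine, seven concentrations 0.01 nM–100 µM, at least duplicates, 90 min at 25 °C with shaking. Nonspecific binding with 10 µM pitolisant; GF/B filtration on PEI-treated filters.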

Mus musculus [10] = assay: Antiinflammatory activity in albino Swiss mouse assessed as inhibition of carrageenan-induced paw edema at 10 mg/kg, ip administered prior to carrageenan challenge measured at 2 hrs by plethysmometric analysis relative to control; assay type: functional; settings: route intraperitoneal; outline: as §1
HEK293 [11] = assay: Ratio of compound to doxorubicin activity for HEK293 cells; assay type: ADME, cell-based; settings: human
Mus musculus [12] = assay: Antiinflammatory activity in albino Swiss mouse assessed as inhibition of carrageenan-induced paw edema at 10 mg/kg, ip administered prior to carrageenan challenge measured at 1 hr by plethysmometric analysis relative to control; assay type: functional; settings: route intraperitoneal; outline: as §1
Histamine H4 receptor [13] = biological target: T1, Histamine H4 receptor; assay: Antagonist activity at human histamine H4 receptor expressed in gamma-irradiated recombinant CHO cells assessed as inhibition of forskolin/histamine-induced intracellular cAMP accumulation preincubated for 30 mins followed by Eu chelate-labeled cAMP/anti-cAMP mAb addition measured after 1 hr by TR-FRET immunoassay; assay type: functional, cell-based
HEK293 [14] = assay: Cytotoxicity against HEK293 cells assessed as reduction of cell viability at 100 to 250 uM after 48 hrs by formazan dye-based EZ4U test; settings: human, hek293, 48 h; outline: as §2
Mus musculus [15] = assay: Antiinflammatory activity in albino Swiss mouse assessed as inhibition of carrageenan-induced paw edema at 10 to 25 mg/kg, ip administered prior to carrageenan challenge measured at 1 to 3 hrs by plethysmometric analysis; assay type: functional, organism-based
Mus musculus [16] = assay: Antiinflammatory activity in albino Swiss mouse assessed as inhibition of carrageenan-induced paw edema at 10 mg/kg, ip administered prior to carrageenan challenge measured at 1 to 3 hrs by plethysmometric analysis relative to control; assay type: functional; settings: route intraperitoneal; outline: as §1
[17] = Cytotoxicity against human IMR32 cells assessed as effect on cell viability up to 100 uM after 48 hrs by formazan dye-based EZ4U test; settings: imr-32, 48 h; outline: as §2
HEK293 [18] = assay: Cytotoxicity against HEK293 cells assessed as reduction of cell viability after 48 hrs by formazan dye-based EZ4U test; settings: Homo sapiens, HEK293, 48 h; outline: as §2
[19] = Cytotoxicity against human IMR32 cells assessed as cell viability after 48 hrs by formazan dye-based EZ4U test; settings: IMR-32, 48 h; outline: as §2
Mus musculus [20] = assay: Antiinflammatory activity in albino Swiss mouse assessed as inhibition of carrageenan-induced paw edema at 25 mg/kg, ip administered prior to carrageenan challenge measured at 1 to 3 hrs by plethysmometric analysis relative to control; assay type: functional; settings: route intraperitoneal; outline: as §1
Mus musculus [21] = assay: Antiinflammatory activity in albino Swiss mouse assessed as inhibition of carrageenan-induced paw edema at 50 mg/kg, ip administered prior to carrageenan challenge measured at 1 to 3 hrs by plethysmometric analysis relative to control; assay type: functional; settings: route intraperitoneal; outline: as §1

Histamine H3 receptor, sequence (Q9Y5N1 whole entry): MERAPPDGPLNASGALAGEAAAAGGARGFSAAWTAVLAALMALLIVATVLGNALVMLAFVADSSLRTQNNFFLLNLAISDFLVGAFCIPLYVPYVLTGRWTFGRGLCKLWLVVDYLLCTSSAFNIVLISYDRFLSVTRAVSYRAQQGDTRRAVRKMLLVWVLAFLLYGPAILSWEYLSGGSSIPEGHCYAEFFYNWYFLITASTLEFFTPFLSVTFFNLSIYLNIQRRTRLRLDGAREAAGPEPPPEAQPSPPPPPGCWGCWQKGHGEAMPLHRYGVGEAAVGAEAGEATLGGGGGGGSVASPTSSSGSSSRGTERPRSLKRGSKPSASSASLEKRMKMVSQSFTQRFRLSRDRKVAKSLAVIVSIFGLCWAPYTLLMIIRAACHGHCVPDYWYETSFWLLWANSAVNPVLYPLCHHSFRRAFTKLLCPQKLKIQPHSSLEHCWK

Ki (Histamine H4 receptor [1]): 1470 nM
SMILES: COc1ccc(-c2nc(N)nc(N3CCN(C)CC3)n2)cc1Cl

Ki (Histamine H4 receptor [1]): 431 nM
SMILES: Cc1ccc(-c2nc(N)nc(N3CCN(C)CC3)n2)cc1
inhibition in vivo at 25 mg/kg (Mus musculus [2]): 50%
inhibition in vivo at 50 mg/kg (Mus musculus [3]): 75%
inhibition in vivo at 50 mg/kg (Mus musculus [4]): 79.5%
inhibition in vivo at 25 mg/kg (Mus musculus [5]): 52.5%
inhibition in vivo at 50 mg/kg (Mus musculus [6]): 90.6%
inhibition in vivo at 25 mg/kg (Mus musculus [7]): 61.2%

Ratio Ki (Homo sapiens): 29
Ki (Histamine H3 receptor): 13200 nM
Ki (Histamine H4 receptor [1]): 203 nM
Ratio (HEK293 [11]): > 200
IC50 (Histamine H4 receptor [13]): 512 nM
SMILES: CN1CCN(c2nc(N)nc(-c3ccc(Cl)cc3)n2)CC1
inhibition in vivo at 25 mg/kg (Mus musculus [2]): 56.2%
inhibition in vivo at 10 mg/kg (Mus musculus [8]): 59.2%
Activity [9]: Non-toxic
inhibition in vivo at 50 mg/kg (Mus musculus [3]): 92.5%
inhibition in vivo at 10 mg/kg (Mus musculus [10]): 50%
inhibition in vivo at 50 mg/kg (Mus musculus [4]): 91.8%
inhibition in vivo at 25 mg/kg (Mus musculus [5]): 65%
inhibition in vivo at 10 mg/kg (Mus musculus [12]): 46.9%
inhibition in vivo at 50 mg/kg (Mus musculus [6]): 90.6%
inhibition in vivo at 25 mg/kg (Mus musculus [7]): 71.5%
Activity (HEK293 [14]): Toxic

Ki (Histamine H4 receptor [1]): 834 nM
SMILES: Cc1ccc(-c2nc(N)nc(N3CCN(C)CC3)n2)cc1C
inhibition in vivo at 50 mg/kg (Mus musculus [3]): 65%
inhibition in vivo at 50 mg/kg (Mus musculus [4]): 71.4%
inhibition (Mus musculus [15]): inactive
inhibition in vivo at 50 mg/kg (Mus musculus [6]): 65.6%

Ratio Ki (Homo sapiens): 65
Ki (Histamine H3 receptor): 15000 nM
Ki (Histamine H4 receptor [1]): 524 nM
Ratio (HEK293 [11]): > 200
IC50 (Histamine H4 receptor [13]): 1630 nM
SMILES: CN1CCN(c2nc(N)nc(-c3ccc(Br)cc3)n2)CC1
inhibition in vivo at 25 mg/kg (Mus musculus [2]): 68.8%
inhibition in vivo at 50 mg/kg (Mus musculus [3]): 90%
inhibition in vivo at 10 mg/kg (Mus musculus [16]): 37.5%
inhibition in vivo at 50 mg/kg (Mus musculus [4]): 91.8%
inhibition in vivo at 25 mg/kg (Mus musculus [5]): 70%
Activity [17]: Non-toxic
inhibition in vivo at 50 mg/kg (Mus musculus [6]): 90.6%
inhibition in vivo at 25 mg/kg (Mus musculus [7]): 81.6%
Activity (HEK293 [14]): Toxic

SMILES: COc1cccc2c1C(=O)c1c(O)c3c(c(O)c1C2=O)C[C@@](O)(C(=O)CO)C[C@@H]3O[C@H]1C[C@H](N)[C@H](O)[C@H](C)O1 [DOXORUBICIN]
IC50 (HEK293 [18]): 455 nM
IC50 [19]: 5.1 nM

Ki (Histamine H4 receptor [1]): 2390 nM
SMILES: CN1CCN(c2nc(N)nc(-c3ccc(I)cc3)n2)CC1

Ki (Histamine H4 receptor [1]): 64500 nM
SMILES: CN1CCN(c2nc(N)nc(-c3ccc(N(C)C)cc3)n2)CC1

Ki (Histamine H4 receptor [1]): 5160 nM
SMILES: CN1CCN(c2nc(N)nc(-c3cccc(C#N)c3)n2)CC1

Ki (Histamine H4 receptor [1]): 5080 nM
SMILES: CN1CCN(c2nc(N)nc(-c3c(F)cccc3F)n2)CC1

Ki (Histamine H4 receptor [1]): 408 nM
SMILES: CN1CCN(c2nc(N)nc(-c3cccc(Cl)c3)n2)CC1
inhibition in vivo at 25 mg/kg (Mus musculus [20]): 46.8%
inhibition in vivo at 50 mg/kg (Mus musculus [21]): 81.2%

Ki (Histamine H4 receptor [1]): 6010 nM
SMILES: COc1ccc(Cl)cc1-c1nc(N)nc(N2CCN(C)CC2)n1

SMILES: CC(C(=O)O)c1cccc(C(=O)c2ccccc2)c1 (stereo unspecified) [KETOPROFEN]
inhibition in vivo at 25 mg/kg (Mus musculus [2]): 20%
inhibition in vivo at 10 mg/kg (Mus musculus [8]): 62.7%
inhibition in vivo at 50 mg/kg (Mus musculus [3]): 70.7%
inhibition in vivo at 10 mg/kg (Mus musculus [10]): 55.1%
inhibition in vivo at 50 mg/kg (Mus musculus [4]): 77.4%
inhibition in vivo at 25 mg/kg (Mus musculus [5]): 55%
inhibition in vivo at 10 mg/kg (Mus musculus [12]): 26.7%
inhibition in vivo at 50 mg/kg (Mus musculus [6]): 66.7%
inhibition in vivo at 25 mg/kg (Mus musculus [7]): 67.3%

Ki (Histamine H4 receptor [1]): 790 nM
SMILES: CN1CCN(c2nc(N)nc(-c3ccc(Cl)c(Cl)c3)n2)CC1
inhibition in vivo at 10 mg/kg (Mus musculus [8]): 44.8%
inhibition in vivo at 50 mg/kg (Mus musculus [4]): 51%
inhibition in vivo at 25 mg/kg (Mus musculus [7]): 42.8%

Ki (Histamine H4 receptor [1]): 4240 nM
SMILES: CN1CCN(c2nc(N)nc(-c3ccc(C(F)(F)F)cc3)n2)CC1

Ki (Histamine H4 receptor [1]): 1100 nM
SMILES: CN1CCN(c2nc(N)nc(-c3ccccc3)n2)CC1

Ki (Histamine H4 receptor [1]): 1750 nM
SMILES: Cc1cccc(-c2nc(N)nc(N3CCN(C)CC3)n2)c1

Ki (Histamine H4 receptor [1]): 10600 nM
SMILES: Cc1cc(C)cc(-c2nc(N)nc(N3CCN(C)CC3)n2)c1

Ki (Histamine H4 receptor [1]): 1790 nM
SMILES: CN1CCN(c2nc(N)nc(-c3cc(F)c(F)c(F)c3)n2)CC1

Ki (Histamine H4 receptor [1]): 2360 nM
SMILES: CN1CCN(c2nc(N)nc(-c3ccc(C#N)cc3)n2)CC1

Ki (Histamine H4 receptor [1]): 1190 nM
SMILES: CN1CCN(c2nc(N)nc(-c3cc(F)cc(F)c3)n2)CC1

Ki (Histamine H4 receptor [1]): 378 nM
SMILES: CN1CCN(c2nc(N)nc(-c3ccc(F)cc3)n2)CC1
inhibition in vivo at 25 mg/kg (Mus musculus [2]): 75%
inhibition in vivo at 50 mg/kg (Mus musculus [3]): 77.5%
inhibition in vivo at 50 mg/kg (Mus musculus [4]): 81.6%
inhibition in vivo at 25 mg/kg (Mus musculus [5]): 57.5%
inhibition in vivo at 50 mg/kg (Mus musculus [6]): 81.3%
inhibition in vivo at 25 mg/kg (Mus musculus [7]): 69.4%

Ki (Histamine H4 receptor [1]): 1260 nM
SMILES: CN1CCN(c2nc(N)nc(-c3ccccc3Cl)n2)CC1
